From ChEMBL document CHEMBL1142699 (J Med Chem, 2005) come the findings set out here.

Active and inactive are the calls of the source. The calls are words filed in the database; no cut-off is given here. Numbered stars: 1 amine (or outer) side, 2 acyl side, 3 side chain; on linkers, the order of the positions; unused ones are H or OH. Square brackets hold non-standard residues; d marks the D form. Peptide text beside a SMILES is read from it. X1 = N[C@@H](Cc1ccccc1)CN(CC(=O)[*:2])[*:1]; Phe(4-F) = N[C@@H](Cc1ccc(F)cc1)C(=O)O

Assay [1] concerns the target T1, Nociceptin receptor (Homo sapiens, UniProt P41146). Put plainly: Agonist potency against GTPgammaS binding in CHO cell membranes expressing the human NOP receptor (CHOhNOP).
In assay [2] the target is T1, Nociceptin receptor. As to the kind of experiment: Receptor binding affinity for recombinant human N/OFQ peptide receptor (NOP) expressed in chinese hamster ovary cells. The format is cell-based, CHO.
Assay [3] has as its target T1, Nociceptin receptor. As to the kind of experiment: Inhibition of forskolin stimulated cAMP levels in CHO cells expressing the human NOP receptor (CHOhNOP). (Cyclic AMP is a second messenger, typically raised through Gs and lowered through Gi signalling.)
For assay [4], the target named is Nociceptin receptor (Mus musculus, UniProt P35377). Put plainly: (§1) Inhibition of electrically evoked contraction of mouse vas deferens. The format is functional. The gist of the method:
(§2)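 Vas deferens from male Swiss mice (25-30 g), in Mg2+-free Krebs at 33 °C under 0.3 g resting tension. Field-stimulated with 1 ms supramaximal pulses at 0.05 Hz; twitches recorded isotonically. After ~1 h equilibration, cumulative concentration-response curves in 0.5 log steps. […] 5-8 experiments.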

Assay [5] has as its target T1, Nociceptin receptor. As to the kind of experiment: Agonist potency against GTPgammaS binding in CHO cell membranes expressing human NOP receptor (CHOhNOP). The gist of the method: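 Membranes from CHO cells stably expressing human NOP, homogenized in 50 mM Tris-HCl/0.2 mM EGTA. 20 µg homogenate, 1 h at 30 °C. Buffer: Tris-HCl, 1 mM MgCl2, 100 mM NaCl, 0.2 mM EGTA, BSA, bacitracin, 10 µM peptidase inhibitors, 100 µM GDP, 150 pM GTPγ[35S]. Nonspecific binding defined with 10 µM GTPγS.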
For orientation: GTPγS is a poorly hydrolysed GTP analogue; its binding reports G protein activation.

Assay [6] has as its target Nociceptin receptor (Mus musculus) (UniProt P35377). As to the kind of experiment: Maximal inhibition of electrically evoked contraction of mouse vas deferens; Effect evident only in some tissues. Conditions: filed as agonist. The format is functional.
The target is the same in assay [7]. Put plainly: Antagonistic potency against N/OFQ in electrically evoked contraction of mouse vas deferens at 1 uM. The format is functional, tissue-based. The gist of the method:
(§3)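 Male Swiss mice (25-30 g). Vas deferens in 5 mL baths of Mg2+-free Krebs at 33 °C, 0.3 g tension, field-stimulated with supramaximal 1 ms pulses at 0.05 Hz, isotonic recording.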

Assay [8] deals with Nociceptin receptor (Cavia porcellus) (UniProt P47748). Put plainly: Maximal inhibition of electrically evoked contraction of guinea pig ileum; Effect evident only in some tissues. The format is functional, tissue-based. Conditions: filed as agonist.
Sequence of Nociceptin receptor (Cavia porcellus) (P47748 whole entry): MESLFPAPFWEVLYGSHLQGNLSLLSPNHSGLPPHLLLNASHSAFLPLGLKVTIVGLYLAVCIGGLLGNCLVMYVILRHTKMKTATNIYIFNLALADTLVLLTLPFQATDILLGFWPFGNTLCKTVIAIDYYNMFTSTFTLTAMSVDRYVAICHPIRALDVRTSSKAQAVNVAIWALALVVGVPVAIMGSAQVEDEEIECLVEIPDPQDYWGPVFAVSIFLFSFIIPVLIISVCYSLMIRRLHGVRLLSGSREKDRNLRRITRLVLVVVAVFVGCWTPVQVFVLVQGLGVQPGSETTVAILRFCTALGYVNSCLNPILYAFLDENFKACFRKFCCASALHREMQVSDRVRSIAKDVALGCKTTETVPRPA
For assay [9] the target is unchanged. Put plainly: Inhibition of electrically evoked contraction of guinea pig ileum; Effect evident only in some tissues. The format is functional, tissue-based. Conditions: filed as agonist.
The target of assay [10] is Nociceptin receptor (Mus musculus) (UniProt P35377). Put plainly: Inhibition of electrically evoked contraction of mouse vas deferens; Effect evident only in some tissues. Conditions: filed as agonist. The format is functional.
Sequence of Nociceptin receptor (Mus musculus) (P35377 whole entry): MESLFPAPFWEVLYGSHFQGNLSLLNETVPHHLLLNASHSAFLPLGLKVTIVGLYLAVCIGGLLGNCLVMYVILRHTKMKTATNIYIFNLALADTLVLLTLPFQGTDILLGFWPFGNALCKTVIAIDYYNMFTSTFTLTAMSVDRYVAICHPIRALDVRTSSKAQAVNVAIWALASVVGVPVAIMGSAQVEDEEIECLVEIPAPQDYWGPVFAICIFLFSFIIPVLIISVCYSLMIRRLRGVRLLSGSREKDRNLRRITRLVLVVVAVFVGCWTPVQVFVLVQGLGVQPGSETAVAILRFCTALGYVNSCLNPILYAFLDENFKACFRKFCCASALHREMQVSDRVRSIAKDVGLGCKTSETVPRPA
Assay [11] concerns the target Nociceptin receptor (Cavia porcellus) (UniProt P47748). Put plainly: Antagonistic potency against N/OFQ in electrically evoked contractions of guinea pig ileum at 1 uM. The format is functional, tissue-based.
The target in assay [12] is T1, Nociceptin receptor. As to the kind of experiment: Inhibition of forskolin stimulated cAMP levels in CHO […] expressing the human NOP receptor (CHOhNOP). The format is functional, cell-based.
The target of assay [13] is Nociceptin receptor (Mus musculus) (UniProt P35377). As to the kind of experiment: Inhibition of electrically evoked contraction of mouse vas deferens at 10 uM. The format is functional.
Assay [14] has the same target. Put plainly: Maximal inhibition of electrically evoked contraction of mouse vas deferens at 10 uM. The format is functional, tissue-based.
The target of assay [15] is Nociceptin receptor (Cavia porcellus) (UniProt P47748). Put plainly: Maximal inhibition of electrically evoked contraction of guinea pig ileum at 10 uM. The format is functional, tissue-based.
The target in assay [16] is T1, Nociceptin receptor. As to the kind of experiment: Agonist potency against GTPgammaS binding in CHO cell membranes expressing the human NOP receptor (CHOhNOP) at 0.1 uM. The gist of the method:
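CHOhNOP membranes (20 µg) incubated 1 h at 30 °C with gentle shaking in 50 mM Tris-HCl, 1 mM MgCl2, 100 mM NaCl, 0.2 mM EGTA, 1 mg/mL BSA, 150 µM bacitracin, 10 µM peptidase inhibitors, 100 µM GDP, 150 pM GTPγ[35S]. Nonspecific binding with 10 µM GTPγS; vacuum filtration. Data as stimulation factors (ligand/basal specific DPM); pEC50 derived.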

The target of assay [17] is Nociceptin receptor (Cavia porcellus) (UniProt P47748). As to the kind of experiment: Inhibition of electrically evoked contraction of guinea pig ileum at 10 uM. The format is functional, tissue-based.
Assay [18] addresses T1, Nociceptin receptor. As to the kind of experiment: Antagonistic potency against N/OFQ induced GTPgammaS binding to human NOP receptor expressed in CHO cell membranes at 0.1 uM. The format is functional.
For assay [19], the target named is T1, Nociceptin receptor. Conditions: CHO.
Assay [20] deals with Nociceptin receptor (Mus musculus) (UniProt P35377). Put plainly: Antagonistic potency against N/OFQ in electrically evoked contraction of mouse vas deferens at 10 uM. The format is functional, tissue-based. The gist of the method: as §3
Assay [21] has the same target. Described as §1. The format is functional. An outline of the steps:
as §2

Assay [22] has as its target Nociceptin receptor (Cavia porcellus) (UniProt P47748). Put plainly: Antagonistic potency against N/OFQ in electrically evoked contractions of guinea pig ileum at 10 uM. The format is functional, tissue-based.

T1 sequence (P41146 whole entry): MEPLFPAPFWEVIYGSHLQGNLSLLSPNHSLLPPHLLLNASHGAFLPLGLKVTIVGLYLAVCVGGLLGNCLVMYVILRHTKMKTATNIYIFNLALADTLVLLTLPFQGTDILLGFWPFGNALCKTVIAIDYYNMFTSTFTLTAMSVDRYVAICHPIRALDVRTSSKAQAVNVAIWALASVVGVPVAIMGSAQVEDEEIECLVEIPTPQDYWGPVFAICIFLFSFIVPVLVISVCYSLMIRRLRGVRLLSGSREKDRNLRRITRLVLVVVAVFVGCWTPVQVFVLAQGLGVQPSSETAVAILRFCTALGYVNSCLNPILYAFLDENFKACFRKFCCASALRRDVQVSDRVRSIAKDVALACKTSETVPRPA
Sequence of Nociceptin receptor (Mus musculus, UniProt P35377) (P35377 whole entry): as the sequence (P35377 whole entry) above

On to `C[C@H](NC(=O)CNC(=O)[C@@H](NC(=O)[C@H](Cc1ccc(F)cc1)NC(=O)CNC(=O)CNC[C@@H](N)Cc1ccccc1)[C@@H](C)O)C(=O)N[C@@H](CCCN=C(N)N)C(=O)N[C@@H](CCCCN)C(=O)N[C@@H](CO)C(=O)N[C@@H](C)C(=O)N[C@@H](CCCN=C(N)N)C(=O)N[C@@H](CCCCN)C(=O)N[C@@H](CCCN=C(N)N)C(=O)N[C@@H](CCCCN)C(=O)N[C@@H](CC(N)=O)C(=O)N[C@@H](CCC(N)=O)C(N)=O` (H-[X1]G[Phe(4-F)]TGARKSARKRKNQ-NH2), for which the values for the concentration for a half-maximal effect (EC50) at Nociceptin receptor [1], at Nociceptin receptor [3] and on Nociceptin receptor [4] were 0.209 nM, 0.302 nM and 1.02 nM, respectively. Moreover, the Ki at Nociceptin receptor [2] was 0.02 nM.
Take `C[C@H](NC(=O)CNC(=O)[C@@H](NC(=O)[C@H](Cc1ccc(F)cc1)NC(=O)CNC(=O)CNC(=O)CNCc1ccccc1)[C@@H](C)O)C(=O)N[C@@H](CCCN=C(N)N)C(=O)N[C@@H](CCCCN)C(=O)N[C@@H](CO)C(=O)N[C@@H](C)C(=O)N[C@@H](CCCN=C(N)N)C(=O)N[C@@H](CCCCN)C(=O)N[C@@H](CCCN=C(N)N)C(=O)N[C@@H](CCCCN)C(=O)N[C@@H](CC(N)=O)C(=O)N[C@@H](CCC(N)=O)C(N)=O`: the concentration giving a half-maximal response (EC50) was 0.407 nM at Nociceptin receptor [5] and 4.9 nM at Nociceptin receptor [3]. Further, on Nociceptin receptor [2], the inhibition constant (Ki) was 0.0251 nM.
On to `CC(C)C[C@H](NC(=O)[C@H](CCCCN)NC(=O)[C@H](CCCN=C(N)N)NC(=O)[C@H](C)NC(=O)[C@H](CO)NC(=O)[C@H](CCCCN)NC(=O)[C@H](CCCN=C(N)N)NC(=O)[C@H](C)NC(=O)CNC(=O)[C@@H](NC(=O)[C@H](Cc1ccccc1)NC(=O)CNC(=O)CNC[C@@H](N)Cc1ccccc1)[C@@H](C)O)C(=O)N[C@@H](C)C(=O)N[C@@H](CC(N)=O)C(=O)N[C@@H](CCC(N)=O)C(N)=O` (H-[X1]GFTGARKSARKLANQ-NH2), for which the Emax result in assay [6] and in assay [8] was “Agonist” in each case. Moreover, the results for the negative-log Kb (pKb) in assay [7] and in assay [11] were 7.17 and 6.65, respectively. Further, the EC50 was 5.25 nM at Nociceptin receptor [1] and 0.759 nM at Nociceptin receptor [3]. The “Log EC50” value in assay [9] was “Agonist”. Also, the Activity entry in assay [10] is “Agonist”. At Nociceptin receptor [2], the Ki was 0.129 nM.
In the case of `CC(C)C[C@H](NC(=O)[C@H](CCCCN)NC(=O)[C@H](CCCN=C(N)N)NC(=O)[C@H](C)NC(=O)[C@H](CO)NC(=O)[C@H](CCCCN)NC(=O)[C@H](CCCN=C(N)N)NC(=O)[C@H](C)NC(=O)CNC(=O)[C@@H](NC(=O)[C@H](Cc1ccc(F)cc1)NC(=O)CNC(=O)CNC[C@@H](N)Cc1ccccc1)[C@@H](C)O)C(=O)N[C@@H](C)C(=O)N[C@@H](CC(N)=O)C(=O)N[C@@H](CCC(N)=O)C(N)=O` (H-[X1]G[Phe(4-F)]TGARKSARKLANQ-NH2), the Emax result in assay [6] and in assay [8] was “Agonist” throughout. Besides, the negative-log Kb (pKb) in [7] worked out at 7.9; in assay [11], 8.32. For the same molecule, the results for the EC50 at Nociceptin receptor [1] and on Nociceptin receptor [3] were 0.813 nM and 0.479 nM, respectively. Besides, in [9], the “Log EC50” value is “Agonist”. In addition, the Activity result in assay [10] was “Agonist”. The inhibition constant Ki at Nociceptin receptor [2] was 0.0479 nM.
Consider `C[C@H](NC(=O)CNC(=O)[C@@H](NC(=O)[C@H](Cc1ccccc1)NC(=O)CNC(=O)CNC(=O)CNCc1ccccc1)[C@@H](C)O)C(=O)N[C@@H](CCCN=C(N)N)C(=O)N[C@@H](CCCCN)C(=O)N[C@@H](CO)C(=O)N[C@@H](C)C(=O)N[C@@H](CCCN=C(N)N)C(=O)N[C@@H](CCCCN)C(=O)N[C@@H](CCCN=C(N)N)C(=O)N[C@@H](CCCCN)C(=O)N[C@@H](CC(N)=O)C(=O)N[C@@H](CCC(=O)N(N)N)C(=O)NN`, for which the “Log EC50” value (at Nociceptin receptor [12]; in assay [13]; at Nociceptin receptor [16]; in assay [17]) was “inactive” in each case. For the same molecule, the pKb in assay [7] stood at 7.24; in assay [11], 6.79; on Nociceptin receptor [18], 9.13; on Nociceptin receptor [19], 7.11. In addition, the Emax result in assay [14] and in assay [15] was “inactive” throughout.
Take `CC(C)C[C@H](NC(=O)[C@H](CCCCN)NC(=O)[C@H](CCCN=C(N)N)NC(=O)[C@H](C)NC(=O)[C@H](CO)NC(=O)[C@H](CCCCN)NC(=O)[C@H](CCCN=C(N)N)NC(=O)[C@H](C)NC(=O)CNC(=O)[C@@H](NC(=O)[C@H](Cc1ccccc1)NC(=O)CNC(=O)CNC(=O)CNCc1ccccc1)[C@@H](C)O)C(=O)N[C@@H](C)C(=O)N[C@@H](CC(N)=O)C(=O)N[C@@H](CCC(N)=O)C(N)=O`: the pKb in [20] was 6.07; in assay [22], 6.21. The “Log EC50” value in assay [21] and in assay [17] was “inactive” in each case. Also, the Emax result in [14] and in assay [15] was “inactive” throughout.
On to `C[C@H](NC(=O)CNC(=O)[C@@H](NC(=O)[C@H](Cc1ccccc1)NC(=O)CNC(=O)CNC[C@@H](N)Cc1ccccc1)[C@@H](C)O)C(=O)N[C@@H](CCCN=C(N)N)C(=O)N[C@@H](CCCCN)C(=O)N[C@@H](CO)C(=O)N[C@@H](C)C(=O)N[C@@H](CCCN=C(N)N)C(=O)N[C@@H](CCCCN)C(=O)N[C@@H](CCCN=C(N)N)C(=O)N[C@@H](CCCCN)C(=O)N[C@@H](CC(N)=O)C(=O)N[C@@H](CCC(N)=O)C(N)=O` (H-[X1]GFTGARKSARKRKNQ-NH2), for which the results for the concentration giving a half-maximal response (EC50) on Nociceptin receptor [1] and at Nociceptin receptor [3] were 0.933 nM and 0.24 nM, respectively. Further, the inhibition constant Ki on Nociceptin receptor [2] was 0.0316 nM.

One may read the EC50 as the concentration needed to bring the measured effect to its halfway point. A higher EC50 goes with weaker potency. Broadly, the Ki is the dissociation constant of the complex between target and ligand, obtained from inhibition or displacement. Usually pKb stands for the negative decadic logarithm of the Kb, by convention in mol/L. A lower pKb goes with a large Kb.
